Active and inactive are the calls of the source. The calls are words filed in the database; no cut-off is given here.
Tests used:
[1] = biological target: T1, Sodium-dependent noradrenaline transporter (Homo sapiens, UniProt P23975); assay: Inhibition of recombinant human NET expressed in HEK293 […] assessed as reduction in [3H]-norepinephrine uptake incubated for 22 mins by micro beta scintillation counting analysis
[2] = biological target: T2, Sodium-dependent dopamine transporter (Homo sapiens, UniProt Q01959); assay: Enhancing of [125I]RTI-55 binding to recombinant human DAT expressed in HEK293 cell membranes preincubated for 10 mins followed by radioligand addition measured after 90 mins by micro beta scintillation counting analysis
Summary of the method: (§1)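 Membranes of HEK-293 cells stably expressing hDAT, hNET or hSERT. […] Compound preincubated 10 min at room temperature, then [125I]23 (40-80 pM final) or [3H]26 (1-3 nM for DAT and NET, 10-13 nM for SERT) added. Incubated 90 min at room temperature in the dark, then filtered. EC50 or Ki; mean ± SEM.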

[3] = biological target: T1, Sodium-dependent noradrenaline transporter; assay: Enhancing of [125I]RTI-55 binding to recombinant human NET expressed in HEK293 cell membranes preincubated for 10 mins followed by radioligand addition measured after 90 mins by micro beta scintillation counting analysis
[4] = biological target: T3, Sodium-dependent serotonin transporter (Homo sapiens, UniProt P31645); assay: Enhancing of [125I]RTI-55 binding to recombinant human SERT expressed in HEK293 cell membranes preincubated for 10 mins followed by radioligand addition measured after 90 mins by micro beta scintillation counting analysis; settings: hek293
[5] = biological target: T2, Sodium-dependent dopamine transporter; assay: Enhancing of [3H]mazindol binding to recombinant human DAT expressed in HEK293 cell membranes preincubated for 10 mins followed by radioligand addition measured after 90 mins by micro beta scintillation counting analysis; settings: hek293; summary of the method: as §1
[6] = biological target: T1, Sodium-dependent noradrenaline transporter; assay: Inhibition of [125I]RTI-55 binding to recombinant human NET expressed in HEK293 cell membranes preincubated for 10 mins followed by radioligand addition measured after 90 mins by micro beta scintillation counting analysis
[7] = biological target: T1, Sodium-dependent noradrenaline transporter; assay: Enhancing of [3H]mazindol binding to recombinant human NET expressed in HEK293 cell membranes preincubated for 10 mins followed by radioligand addition measured after 90 mins by micro beta scintillation counting analysis
[8] = biological target: T1, Sodium-dependent noradrenaline transporter; assay: Inhibition of [3H]mazindol binding to recombinant human NET expressed in HEK293 cell membranes preincubated for 10 mins followed by radioligand addition measured after 90 mins by micro beta scintillation counting analysis
[9] = biological target: T2, Sodium-dependent dopamine transporter; assay: Enhancing of [3H]WIN35,428 binding to recombinant human DAT expressed in HEK293 cell membranes pre-incubated for 10 mins before radioligand addition and measured 90 mins after radioligand addition by micro beta scintillation counting analysis relative to control
[10] = biological target: T2, Sodium-dependent dopamine transporter; assay: Inhibition of recombinant human DAT expressed in HEK293 cell […] as reduction in [3H]-DA uptake incubated for 22 mins by micro beta scintillation counting analysis
[11] = biological target: Beta-3 adrenergic receptor (Homo sapiens, UniProt P13945); assay: Displacement of [3H]CGP12177 from human adrenergic beta3 receptor
[12] = biological target: T2, Sodium-dependent dopamine transporter; assay: Inhibition of [3H]mazindol binding to recombinant human DAT expressed in HEK293 cell membranes preincubated for 10 mins followed by radioligand addition measured after 90 mins by micro beta scintillation counting analysis
[13] = biological target: Adenosine receptor A3 (Homo sapiens) (UniProt P0DMS8); assay: Agonist activity at human A3AR assessed as inhibition of cAMP formation at 10 uM relative to adenosine-5'-Nethyluronamide
[14] = biological target: T2, Sodium-dependent dopamine transporter; assay: Inhibition of [3H]WIN35,428 binding to recombinant human DAT expressed in HEK293 cell membranes at 10 uM pre-incubated for 10 mins before radioligand addition and measured 90 mins after radioligand addition by micro beta scintillation counting analysis relative to control
[15] = biological target: T2, Sodium-dependent dopamine transporter; assay: Enhancing of [3H]WIN35,428 binding to recombinant human DAT expressed in HEK293 cell membranes at 10 uM pre-incubated for 10 mins before radioligand addition and measured 90 mins after radioligand addition by micro beta scintillation counting analysis relative to control
[16] = biological target: Muscarinic acetylcholine receptor M5 (Homo sapiens, UniProt P08912); assay: Displacement of [3H]QNB from human muscarinic M5 receptor
Adenosine receptor A3 = biological target: T4, Adenosine receptor A3 (Homo sapiens, UniProt P0DMS8); assay: Displacement of [125I]N6-(4-amino-3-iodobenzyl)adenosine-5'-N-methyluronamide from human A3AR expressed in HEK293T cells pre-incubated for 10 mins before radioligand addition and measured 90 mins after radioligand addition by micro beta scintillation counting analysis relative to control; format: cell-based, HEK-293T
T4 sequence (P0DMS8 whole entry): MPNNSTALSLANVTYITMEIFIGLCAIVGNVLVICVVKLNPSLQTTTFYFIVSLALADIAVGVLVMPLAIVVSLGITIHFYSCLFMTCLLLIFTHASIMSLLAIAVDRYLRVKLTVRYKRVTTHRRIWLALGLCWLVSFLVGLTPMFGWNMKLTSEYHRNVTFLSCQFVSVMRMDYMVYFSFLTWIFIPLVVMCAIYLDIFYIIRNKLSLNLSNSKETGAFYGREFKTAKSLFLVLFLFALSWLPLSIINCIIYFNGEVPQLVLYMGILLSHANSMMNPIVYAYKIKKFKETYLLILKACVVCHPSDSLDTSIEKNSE

[17] = biological target: Sigma non-opioid intracellular receptor 1 (Rattus norvegicus, UniProt Q9R0C9); assay: Displacement of [3H]Pentazocine from rat sigma 1 receptor
[18] = biological target: T5, Adenosine receptor A3 (Mus musculus) (UniProt Q61618); assay: Displacement of [125I]N6-(4-amino-3-iodobenzyl)adenosine-5'-N-methyluronamide from mouse A3AR expressed in HEK293T cells at 10 uM pre-incubated for 10 mins before radioligand addition and measured 90 mins after radioligand addition by micro beta scintillation counting analysis relative to control; format: cell-based
T5 sequence (whole entry): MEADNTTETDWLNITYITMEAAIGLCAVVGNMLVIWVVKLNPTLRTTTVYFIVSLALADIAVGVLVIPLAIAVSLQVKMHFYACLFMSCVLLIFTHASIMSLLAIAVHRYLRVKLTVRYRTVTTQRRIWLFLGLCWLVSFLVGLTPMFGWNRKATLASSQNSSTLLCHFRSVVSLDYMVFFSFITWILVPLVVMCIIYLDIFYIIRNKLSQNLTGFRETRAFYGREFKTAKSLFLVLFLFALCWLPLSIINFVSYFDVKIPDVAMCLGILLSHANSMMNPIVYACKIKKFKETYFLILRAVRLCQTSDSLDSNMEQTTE

[19] = biological target: Sigma intracellular receptor 2 (Rattus norvegicus, UniProt Q5U3Y7); assay: Displacement of [3H]DTG from rat sigma 2 receptor
[20] = biological target: T6, 5-hydroxytryptamine receptor 2C (Homo sapiens, UniProt P28335); assay: Displacement of [3H]Mesulergine from human 5-HT2C receptor
T6 sequence (P28335 whole entry): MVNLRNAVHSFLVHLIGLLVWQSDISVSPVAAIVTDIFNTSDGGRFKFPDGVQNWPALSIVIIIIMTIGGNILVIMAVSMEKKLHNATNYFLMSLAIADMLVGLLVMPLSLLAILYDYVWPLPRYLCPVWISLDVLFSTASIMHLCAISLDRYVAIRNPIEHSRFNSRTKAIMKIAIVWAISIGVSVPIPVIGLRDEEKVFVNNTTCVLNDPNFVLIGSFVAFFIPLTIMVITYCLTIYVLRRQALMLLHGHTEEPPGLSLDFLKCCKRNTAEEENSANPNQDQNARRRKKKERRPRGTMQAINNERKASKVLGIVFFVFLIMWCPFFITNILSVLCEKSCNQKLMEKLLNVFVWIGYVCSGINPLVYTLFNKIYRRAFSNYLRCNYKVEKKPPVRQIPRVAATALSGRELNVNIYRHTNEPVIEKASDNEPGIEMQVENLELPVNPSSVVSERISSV

[21] = biological target: T3, Sodium-dependent serotonin transporter; assay: Inhibition of [125I]RTI-55 binding to recombinant human SERT expressed in HEK293 cell membranes preincubated for 10 mins followed by radioligand addition measured after 90 mins by micro beta scintillation counting analysis

T2 sequence (Q01959 whole entry): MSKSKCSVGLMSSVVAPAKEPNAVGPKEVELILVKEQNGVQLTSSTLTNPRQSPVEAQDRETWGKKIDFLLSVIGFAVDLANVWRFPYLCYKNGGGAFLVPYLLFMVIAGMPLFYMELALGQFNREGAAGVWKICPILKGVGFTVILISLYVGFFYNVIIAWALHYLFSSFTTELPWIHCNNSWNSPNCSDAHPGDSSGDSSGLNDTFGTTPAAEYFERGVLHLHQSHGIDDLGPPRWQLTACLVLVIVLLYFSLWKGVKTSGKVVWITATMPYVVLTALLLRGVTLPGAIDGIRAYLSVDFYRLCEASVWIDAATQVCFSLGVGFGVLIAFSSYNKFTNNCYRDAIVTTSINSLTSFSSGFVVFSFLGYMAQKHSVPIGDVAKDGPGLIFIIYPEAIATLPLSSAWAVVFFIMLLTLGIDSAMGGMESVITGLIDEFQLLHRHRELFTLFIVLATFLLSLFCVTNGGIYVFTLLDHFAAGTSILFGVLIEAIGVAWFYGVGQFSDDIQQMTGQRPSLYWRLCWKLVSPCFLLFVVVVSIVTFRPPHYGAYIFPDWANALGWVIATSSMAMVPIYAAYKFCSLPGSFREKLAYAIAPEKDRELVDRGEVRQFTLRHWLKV
T1 sequence (P23975 whole entry): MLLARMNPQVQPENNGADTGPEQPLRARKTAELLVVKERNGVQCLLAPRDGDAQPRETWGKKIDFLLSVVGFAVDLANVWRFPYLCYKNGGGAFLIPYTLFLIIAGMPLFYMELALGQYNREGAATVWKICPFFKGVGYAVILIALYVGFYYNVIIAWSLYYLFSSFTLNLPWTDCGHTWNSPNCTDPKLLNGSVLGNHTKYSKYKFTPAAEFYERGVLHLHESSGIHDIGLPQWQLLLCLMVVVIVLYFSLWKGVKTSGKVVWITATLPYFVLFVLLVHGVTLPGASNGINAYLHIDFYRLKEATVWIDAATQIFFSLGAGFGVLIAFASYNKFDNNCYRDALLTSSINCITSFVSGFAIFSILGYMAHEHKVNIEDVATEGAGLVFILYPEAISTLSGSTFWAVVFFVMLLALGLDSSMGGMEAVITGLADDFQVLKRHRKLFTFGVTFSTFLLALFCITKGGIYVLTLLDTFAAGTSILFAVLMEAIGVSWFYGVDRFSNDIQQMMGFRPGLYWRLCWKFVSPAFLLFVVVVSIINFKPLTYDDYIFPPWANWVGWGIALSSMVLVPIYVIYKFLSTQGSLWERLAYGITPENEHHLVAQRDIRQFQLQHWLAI
T3 sequence (P31645 whole entry): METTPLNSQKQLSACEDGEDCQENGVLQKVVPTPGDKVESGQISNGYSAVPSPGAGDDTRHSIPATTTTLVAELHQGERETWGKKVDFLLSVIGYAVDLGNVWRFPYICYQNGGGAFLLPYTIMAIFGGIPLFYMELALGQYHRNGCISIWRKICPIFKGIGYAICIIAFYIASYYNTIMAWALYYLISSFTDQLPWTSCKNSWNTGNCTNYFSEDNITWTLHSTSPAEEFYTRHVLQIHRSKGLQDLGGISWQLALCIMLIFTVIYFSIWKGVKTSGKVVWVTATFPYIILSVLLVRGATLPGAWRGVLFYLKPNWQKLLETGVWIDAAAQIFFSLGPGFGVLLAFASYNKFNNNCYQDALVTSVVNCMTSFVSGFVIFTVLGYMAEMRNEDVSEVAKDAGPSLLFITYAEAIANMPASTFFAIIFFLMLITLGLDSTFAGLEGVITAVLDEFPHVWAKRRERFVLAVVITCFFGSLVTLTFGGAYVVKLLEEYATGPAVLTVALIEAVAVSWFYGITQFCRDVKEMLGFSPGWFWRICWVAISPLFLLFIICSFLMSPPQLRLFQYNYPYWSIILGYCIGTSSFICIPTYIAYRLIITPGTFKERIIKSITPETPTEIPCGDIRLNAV
Sigma intracellular receptor 2, sequence (Q5U3Y7 whole entry): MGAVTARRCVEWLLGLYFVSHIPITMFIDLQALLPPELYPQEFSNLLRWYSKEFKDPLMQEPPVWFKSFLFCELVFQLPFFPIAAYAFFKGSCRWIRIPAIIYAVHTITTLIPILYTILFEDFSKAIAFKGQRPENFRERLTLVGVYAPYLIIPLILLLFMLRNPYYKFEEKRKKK
Sigma non-opioid intracellular receptor 1, sequence (Q9R0C9 whole entry): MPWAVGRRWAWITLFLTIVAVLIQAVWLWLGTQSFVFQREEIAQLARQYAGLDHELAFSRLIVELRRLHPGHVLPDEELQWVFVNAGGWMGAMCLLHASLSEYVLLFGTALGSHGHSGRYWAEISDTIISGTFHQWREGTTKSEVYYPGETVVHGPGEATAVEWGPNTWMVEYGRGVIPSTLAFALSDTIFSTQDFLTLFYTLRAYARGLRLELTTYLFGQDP
Muscarinic acetylcholine receptor M5, sequence (P08912 whole entry): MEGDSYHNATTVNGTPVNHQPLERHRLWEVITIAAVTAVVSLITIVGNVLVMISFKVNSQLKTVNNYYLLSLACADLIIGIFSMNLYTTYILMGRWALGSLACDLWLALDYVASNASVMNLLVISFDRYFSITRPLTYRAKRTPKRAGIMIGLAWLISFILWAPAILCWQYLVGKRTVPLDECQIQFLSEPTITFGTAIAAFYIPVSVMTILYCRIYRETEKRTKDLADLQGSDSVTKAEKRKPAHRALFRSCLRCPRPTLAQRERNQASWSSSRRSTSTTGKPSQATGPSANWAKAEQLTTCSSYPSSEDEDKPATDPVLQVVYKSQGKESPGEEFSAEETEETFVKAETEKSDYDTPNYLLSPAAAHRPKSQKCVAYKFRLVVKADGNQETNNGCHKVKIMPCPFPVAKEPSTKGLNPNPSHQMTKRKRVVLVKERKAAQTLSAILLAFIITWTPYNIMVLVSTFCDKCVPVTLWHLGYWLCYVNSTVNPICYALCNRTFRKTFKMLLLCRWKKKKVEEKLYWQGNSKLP
Beta-3 adrenergic receptor, sequence (P13945 whole entry): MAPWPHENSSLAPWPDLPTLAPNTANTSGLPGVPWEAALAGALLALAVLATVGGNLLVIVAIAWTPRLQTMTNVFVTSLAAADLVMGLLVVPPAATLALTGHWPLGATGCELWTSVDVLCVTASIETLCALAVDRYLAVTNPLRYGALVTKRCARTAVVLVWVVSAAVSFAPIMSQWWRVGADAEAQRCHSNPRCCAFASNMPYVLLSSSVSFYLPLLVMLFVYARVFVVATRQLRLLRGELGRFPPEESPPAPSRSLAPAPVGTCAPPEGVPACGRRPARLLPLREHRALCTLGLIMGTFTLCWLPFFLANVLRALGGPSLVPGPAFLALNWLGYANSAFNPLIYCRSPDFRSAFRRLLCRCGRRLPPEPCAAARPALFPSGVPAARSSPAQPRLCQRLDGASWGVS

## OC1(c2ccc(Cl)cc2)c2ccccc2C2=NCCN21 (racemic) [MAZINDOL]
[1]
  IC50: 0.92 nM
[2]; hek293
  EC50: Not Active
[3]; hek293
  EC50: Not Active
[4]
  EC50: Not Active
[5]
  EC50: Not Active
[6]
  Ki: 11.3 nM
[7]
  EC50: Not Active
[8]
  Ki: 13.5 nM

## CCCNc1nc(C#Cc2ccc(Cl)s2)nc2c1ncn2[C@H]1[C@H](O)[C@H](O)[C@]2(C(=O)NC)C[C@H]12
[9]
  EC50: > 1000 nM
[2]
  Activity: 268%
[2]; read-out: EC50
  EC50: 1120 nM
[10]
  IC50: > 8700 nM
[3]
  Activity: 159%
[3]; read-out: EC50
  EC50: 900 nM
[11]
  Ki: 1440 nM

## COC(=O)[C@H]1[C@@H](c2ccc([125I])cc2)CC2CC[C@H]1N2C
[12]
  Ki: 11 nM
[5]
  EC50: Not Active
[7]
  EC50: Not Active

## CCOC(=O)[C@@]12C[C@@H]1[C@@H](n1cnc3c(NC)nc(C#Cc4ccc(Cl)s4)cc31)[C@H](O)[C@@H]2O
[13]
  Efficacy: 3.6%
[14]
  inhibition: inactive
[15]
  Activity: 354%
[16]
  Ki: 3800 nM
Adenosine receptor A3
  Ki: 169 nM
[17]
  Ki: 1040 nM
[18]
  inhibition: 18%
[19]
  Ki: 1900 nM
[20]
  Ki: 395 nM

## CNc1nc(C#Cc2ccc(Cl)s2)nc2c1ncn2[C@H]1[C@H](O)[C@H](O)[C@]2(C(=O)OCc3ccccc3)C[C@H]12
[15]
  Activity: inactive
[21]
  Ki: 5600 nM
Adenosine receptor A3
  Ki: 7.31 nM
[18]
  inhibition: 48%
